High-throughput results: PubChem, several laboratories
The sample as a whole holds a higher share of hits than the screen did.
S1P3 antag = antagonists of human S1P3 receptor. inhibition, % at 4.98 µM. AID 485. CHO S1P3 NFAT-BLA reporter, FRET fluorescence, antagonist mode. Q99500. actives 0.27% (n = 170,000);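 active = inhibition above the plate cutoff, the mean inhibition of test wells on that plate plus 3 SD, cut at about 28% in these data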;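 also: cells challenged with S1P at its EC80 of 0.8 µM; blue over green emission ratio from cleaved BLA substrate after 4 h stimulation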
Target sequence (Q99500 whole entry, looked up): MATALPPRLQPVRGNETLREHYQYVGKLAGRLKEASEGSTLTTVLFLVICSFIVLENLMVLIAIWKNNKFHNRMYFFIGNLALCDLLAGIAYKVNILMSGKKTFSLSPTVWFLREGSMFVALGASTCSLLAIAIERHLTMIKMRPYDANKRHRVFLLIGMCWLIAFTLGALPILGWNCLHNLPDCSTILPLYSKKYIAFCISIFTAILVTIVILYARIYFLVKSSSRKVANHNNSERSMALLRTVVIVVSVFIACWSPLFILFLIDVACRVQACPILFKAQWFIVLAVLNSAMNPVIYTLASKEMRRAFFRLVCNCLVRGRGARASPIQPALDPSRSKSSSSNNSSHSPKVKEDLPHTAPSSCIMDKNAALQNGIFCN
MDM2 E3 inh = blocks human Mdm2 ubiquitin ligase activity; Q00987; cell-based MDM2 ubiquitination luciferase reporter, 2 h; 0 = plate control, 100 = twice control, blank-subtracted; signal enhancement, % at 5 µM; actives 0.11% (n = 210,000); AID 1230;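 active = signal enhancement of 30% or more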;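 also: luminescence tracks abundance of the self-degrading MDM2-luciferase fusion protein; higher signal means inhibition of MDM2 E3 ligase activity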
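test system = mammalian cells stably expressing self-ubiquitinating, self-degrading MDM2 E3–luciferase fusion | quantity = 2000 cells/well | incubation = cell settling 4 h, compound treatment 2 h, both 37 °C | signal = luminescence with SteadyLite reagent, 15 min at room temperature | evaluation = % enhancement relative to plate controls after blank subtraction | benchmarks = plate controls and plate blanks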
S1P4 agonist = activates the human S1P4 receptor | O95977 | S1P4-expressing cell line, agonist reporter assay | activation, % at 4.98 µM | actives 0.35% (n = 220,000) | AID 1509; in the data active = activation above about 11%
L major viab = reduces viability of Leishmania major promastigotes | resazurin fluorescence viability | inhibition, % at 10 µM | actives 9% (n = 200,000) | AID 1063; in the data active = inhibition above about 50%;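 also: promastigotes grown with compound for 44 hours at 28 °C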
S1P4 antag = antagonists of human S1P4 receptor. S1P4-expressing cells, antagonist mode, reporter read-out. actives 0.26% (n = 220,000). inhibition, % at 4.98 µM. O95977; in the data active = inhibition above about 29%
Lmaj promast 1uM = inhibitors of Leishmania major promastigote growth, repeat at 1 uM; actives 13% (n = 1,100); L. major promastigote growth, resazurin fluorescence, 48 h; AID 1258; shares compounds with L major viab; inhibition, % at 1 µM;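 active = inhibition above about 50% in both repeat tests, limit read from the data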
Large screens that a line does not name were inactive (follow-up assays come after a bar, where shown).

N=c1sccn1CC(=O)Nc1ccc([N+](=O)[O-])cc1Cl	none (no result: MDM2 E3 inh, L major viab)
Cc1nnc(SCc2nnc(-c3ccccc3Br)o2)s1	none
O=C(N/N=C/c1ccccc1OCc1ccccc1Cl)c1cccnc1	L major viab 90.9 | Lmaj promast 1uM inactive
CC1=NCC(C)c2c1[nH]c1ccccc21 (configuration not stated)	L major viab 83.8 (no result: S1P3 antag) | Lmaj promast 1uM inactive
CCOc1ccccc1NC(=O)C1=C(C)NC(=S)NC1c1cccs1 (configuration not stated)	none
Clc1ccc(-c2nnc(Sc3nc4ccccc4o3)c3ccccc23)cc1	L major viab 89.7 (no result: S1P3 antag) | Lmaj promast 1uM inactive
O=C(Nc1ccc(OC(=O)c2ccco2)cc1)c1ccco1	none
Cc1cccc2cc(-c3ccccc3)c(-c3ccccc3)c[n+]12	L major viab 100.1 | Lmaj promast 1uM inactive
O=C(/C=C/c1cccc([N+](=O)[O-])c1)NCCN1C(=O)S/C(=C\c2cccnc2)C1=O	L major viab 60.3 | Lmaj promast 1uM inactive
COc1ccccc1CNC(=O)C(NC(=O)c1ccccc1)C(C)C (configuration not stated)	none
O=C(Nc1ccccc1)N1CCSCC1	none
Cc1cccc(-n2c(SCc3cc(=O)n4ccsc4n3)nc3ccccc32)c1	L major viab 92 | Lmaj promast 1uM inactive
CC(=O)c1cc(-c2ccccc2)n(CCC(=O)NC2CCCCCCC2)c1C	none
COc1ccccc1N1CCN(C2CCN(C(=O)c3cccc(F)c3)CC2)CC1	L major viab 82 | Lmaj promast 1uM inactive
C1=CN2CCC1C(c1ccccc1)C2 (configuration not stated)	L major viab 79.1 | Lmaj promast 1uM inactive
Nc1ccc(Nc2ccccc2N)cc1	L major viab 98.8 | Lmaj promast 1uM inactive
O=C(C[n+]1ccccc1)c1ccc(-c2ccccc2)cc1	L major viab 95.6 | Lmaj promast 1uM inactive
Cc1ccc(OCc2ccc(C(=O)Nc3nc4ccccc4n3C)o2)c([N+](=O)[O-])c1	none
COc1ccccc1CN=c1c([N+](=O)[O-])nn(-c2ccc3c(c2)OCCO3)n1O	L major viab 98.1 | Lmaj promast 1uM inactive
c1ccc(COn2nnc3ccccc32)c(COn2nnc3ccccc32)c1	L major viab 86.9 | Lmaj promast 1uM inactive
C#CCSc1nnc(-c2ccc(OC)cc2)o1	none (no result: S1P3 antag)
O=C(c1cn(-c2ccccc2)nc1-c1ccc(Cl)s1)N1CCOCC1	L major viab 63.9 | Lmaj promast 1uM inactive
CCCCCn1c(CCCNC(=O)CC)nc2ccccc21	none
Cc1ccc(NC2(c3nnnn3-c3c(C)cccc3C)CCCCC2)cc1	L major viab 97.2 | Lmaj promast 1uM inactive
CSc1nc(N)c(C(=O)Nc2ccc([N+](=O)[O-])cc2)s1	none (no result: L major viab)
Cc1ccc(N2CN(Cc3cccnc3)CNC2=S)c(C)c1	L major viab 86 | Lmaj promast 1uM inactive
Cc1ccc(Oc2ccc(S(=O)(=O)N3CCOCC3)cc2C(N)=O)c(-n2nc3ccccc3n2)c1	L major viab 54.4 | Lmaj promast 1uM inactive
O=C(CN1C(=O)c2ccccc2C1=O)N1CCN=C1c1ccccc1	none (no result: L major viab)
CCOc1ccc(OCCOc2cccc(C(F)(F)F)c2)cc1	none (no result: S1P3 antag)
O=C1C=C(N(CCO)Cc2ccccc2)c2ccccc2C1=O	L major viab 95.5 | Lmaj promast 1uM inactive
COc1ccc(NS(=O)(=O)c2cccc(NC(=O)CCS(=O)(=O)c3ccccc3)c2)cc1	none
COc1ccc2nc(N3C(=O)/C(=C/c4ccccc4)NC3=S)sc2c1	L major viab 60.9 | Lmaj promast 1uM inactive
OCCN1CCN(C(=S)c2ccc(Br)cc2)CC1	L major viab 68.1 (no result: S1P3 antag) | Lmaj promast 1uM inactive
COc1ccc(S(=O)(=O)N(CC(=O)O)c2ccc(C)cc2)cc1	none
COC(=O)CCc1nc2cc(Cl)ccc2n(Cc2ccccc2)c1=O	none
Cc1ccc(Oc2ccc(-c3nc(N)nc(N)n3)cc2)cc1C	L major viab 99.3 (no result: S1P3 antag) | Lmaj promast 1uM inactive
COc1ccc(C(=O)NCC2OCCc3ccccc32)c(O)c1 (configuration not stated)	L major viab 52.8 | Lmaj promast 1uM inactive
COCCNC(=S)NC12CC3CC(CC(C3)C1)C2	L major viab 52.9 (no result: S1P3 antag) | Lmaj promast 1uM inactive
Cc1ccccc1NC(=O)c1sc(NC(=O)COc2ccccc2)c(C#N)c1C	none
CCNC(=O)NC(=O)C(C)OC(=O)C1CCN(S(=O)(=O)c2ccccc2C(=O)OC)CC1 (configuration not stated)	none
COc1ccc(OC)c(C2CC(c3ccccc3)=NN2C(=S)Nc2ccccc2)c1 (configuration not stated)	none (no result: L major viab)
COc1cccc(-n2c(SCC(N)=O)nnc2-c2c[nH]c3ccccc23)c1	none
CCCCCCCCC/C(=N\O)c1ccccn1	L major viab 87.5 (no result: S1P3 antag) | Lmaj promast 1uM inactive
CC1=CCC2C(=O)N(c3ccc(OC(=O)c4ccco4)cc3)C(=O)C2C1 (configuration not stated)	none
Cc1ccc(-c2nnc(Sc3nc4ccccc4o3)c3ccccc23)cc1	L major viab 76.0 (no result: S1P3 antag) | Lmaj promast 1uM inactive
CC(=O)O[C@H]1C[C@@]2(C)[C@@H](C[C@@H](O)[C@H]3[C@@]4(C)CC[C@@H](O)[C@@H](C)C4CC[C@@]32C)/C1=C(\CCC=C(C)C)C(=O)O (some centres not stated)	none (no result: MDM2 E3 inh)
COCC1CCN(Cc2nc(-c3ccc4c(c3)OCO4)no2)C1 (configuration not stated)	none
Cc1noc(C)c1COC(=O)c1cc(F)c(F)cc1Cl	none
Cc1cc2ncn(/N=C/c3cc(Br)ccc3O)c2cc1C	none
CCN(CC)S(=O)(=O)c1ccc(C(=O)NCCc2cc3c(OC)ccc(OC)c3[nH]c2=O)cc1	none
CC(C)(C)c1ccc(S(=O)(=O)N2C=CC(C(F)(F)F)=NCC2)cc1	L major viab 59.0 (no result: S1P3 antag) | Lmaj promast 1uM inactive
CCN(C(=O)CSc1nc2ccccc2c(=O)n1CCOC)C1CCS(=O)(=O)C1 (configuration not stated)	none
COc1ccc(-c2cc3nc(C)cc(N4CC(C)CC(C)C4)n3n2)cc1 (configuration not stated)	none (no result: S1P3 antag)
CCN(CC)CCNC(=O)c1[nH]c2ccc(OCc3ccccc3)cc2c1C	L major viab 100.5 | Lmaj promast 1uM inactive
CC(=O)NC1=NN(C(C)=O)C(c2ccccn2)S1 (configuration not stated)	none
Nc1nn(S(=O)(=O)c2ccccc2)cc1-c1ccc([N+](=O)[O-])cc1	L major viab 99.2 | Lmaj promast 1uM inactive
CCOc1ccc(C(=O)CCN2CCCCC2)cc1	none
CCCCCCCNC1=CC(=O)CC(c2ccccc2)C1 (configuration not stated)	L major viab 99.5 | Lmaj promast 1uM inactive
O=C(CCCCCn1c(=S)[nH]c2ccc(N3CCOCC3)cc2c1=O)NCc1cccc(Cl)c1	none
Cc1ccc(C(CCN)c2ccco2)cc1 (configuration not stated)	L major viab 97.7 | Lmaj promast 1uM inactive
COc1ccc(NS(=O)(=O)c2cc(NC(=O)c3nc4nc(C)cc(C)n4n3)ccc2C)cc1	L major viab 72.2 | Lmaj promast 1uM inactive
Cc1nc2cc(-c3ccccc3)nn2c(C)c1CCC(=O)NCc1ccco1	none (no result: S1P3 antag)
O=C(COC(=O)/C=C/c1cccs1)NC1CC1	none
